According to ChEMBL document CHEMBL1130205, “Potent noncovalent thrombin inhibitors that utilize the unique amino acid D-dicyclohexylalanine in the P3 position. Implications on oral bioavailability and antithrombotic efficacy” (J Med Chem, 1997):

Columns and labels:
[1] = (§1) Number of occlusions was reported; type: ADME
How it was run: (§2)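 Rat carotid artery FeCl3-induced thrombosis: inhibitor infused iv at 6 µg/kg/min for 120 min before FeCl3 insult (vehicle saline or 30% propylene glycol/saline); occlusions counted; plasma drug level at end of experiment. 2X APTT = plasma concentration (µM) doubling activated partial thromboplastin time, determined in rat plasma.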

Canis familiaris [2] = assay: AUC (Area under curve) was determined after peroral administration at a dose 5 mg/kg in dog; type: ADME, organism-based, Canis lupus familiaris, Plasma; parameters: dose 5 mg/kg, route oral; conditions: in vivo, po
How it was run: (§3)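 Two fasted male beagle dogs (10-12 kg), crossover design. Oral 5 mg/kg as 1% methocel suspension, blood from jugular vein at 0-480 min; iv 1 mg/kg bolus in 20% PEG/saline, blood at 0-480 min. Plasma frozen at -20 °C and assayed by HPLC.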

Rattus norvegicus [3] = assay: AUC (Area under curve) was determined after intravenous administration at a dose 2 mg/kg in rat.; type: ADME, organism-based, Plasma; parameters: dose 2 mg/kg, route intravenous; conditions: in vivo
[4] = Bioavailability in rat; type: ADME, organism-based; conditions: in vivo
How it was run: (§4)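 Cannulated rats (carotid artery; jugular vein for iv group) dosed 2 mg/kg iv (saline or 30% propylene glycol/saline) or 10 mg/kg po (0.1% methocel suspension). Blood sampled 1-360 min (iv) or 15-360 min (po), centrifuged, plasma extracted with acetonitrile and quantified by thrombin enzyme activity assay.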

[5] = The fraction of free compound available in plasma of rat; type: ADME, cell-free; conditions: read-out: Funbound_plasma
[6] = (§5) log P values were determined by the standard partition method using octanol/pH 7.4 phosphate buffer; type: physicochemical
How it was run: (§6)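 Octanol/pH 7.4 phosphate buffer standard partition method.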

Rattus norvegicus [7] = organism: Rattus norvegicus; assay: as §1; type: functional; how it was run: as §2
Prothrombin = Prothrombin (Homo sapiens, UniProt P00734); assay: Inhibitory activity against human thrombin
[8] = The half life period by peroral administration in dog; type: ADME, organism-based, Canis lupus familiaris; conditions: in vivo, po; how it was run: as §3
[9] = The plasma clearance in dog.; type: ADME, organism-based, Canis lupus familiaris; conditions: read-out: CI; how it was run: as §3
Rattus norvegicus [10] = assay: AUC (Area under curve) was determined after peroral administration at a dose 10 mg/kg in rat.; type: ADME, organism-based, Plasma; parameters: dose 10 mg/kg, route oral; conditions: in vivo, po
[11] = as §5; type: physicochemical; how it was run: as §6; remark: listed apart in the source
[12] = Bioavailability in dog; type: ADME, organism-based, Canis lupus familiaris; conditions: in vivo; how it was run: as §3
[13] = The half life period by intravenous administration in dog; type: ADME, organism-based, Canis lupus familiaris; conditions: in vivo; how it was run: as §3
Rattus norvegicus [14] = assay: Concentration required to double the activated partial thromboplastin time (2X APTT) in FeCl3 induced thrombosis in rat carotid artery at 6 micro g/kg/min dose by intravenous administration.; type: functional; how it was run: as §2
Canis familiaris [15] = assay: AUC (Area under curve) was determined after intravenous administration at a dose 1 mg/kg in dog; type: ADME, organism-based, Canis lupus familiaris, Plasma; parameters: dose 1 mg/kg, route intravenous; conditions: in vivo; how it was run: as §3
[16] = The half life period in rat.; type: ADME, organism-based; conditions: in vivo; how it was run: as §4
[17] = The plasma clearance in rat.; type: ADME, organism-based; conditions: read-out: CI; how it was run: as §4
Plasminogen = Plasminogen (Homo sapiens, UniProt P00747); assay: Inhibitory activity against human serine protease (plasmin) (3.0*10e6)
Serine protease 1 [18] = target: T1, Serine protease 1 (Homo sapiens, UniProt P07477); assay: Inhibitory activity against human serine protease (Trypsin)(2143*)
[19] = target: Tissue-type plasminogen activator (Homo sapiens, UniProt P00750); assay: Inhibitory activity against human serine protease (TPA) (2.5*10e6*)
Coagulation factor X = Coagulation factor X (Homo sapiens, UniProt P00742); assay: Inhibitory activity against human serine protease Coagulation factor X (1.7*10e6*)
Plasma kallikrein = Plasma kallikrein (Homo sapiens, UniProt P03952); assay: Inhibitory activity against human serine protease (plasma Kallikrein) (89000*)
[20] = The fraction of free compound available in plasma of human; type: ADME, cell-free; conditions: read-out: Funbound_plasma
[21] = Partition coefficient (logP); type: physicochemical; conditions: octanol/water; how it was run: as §6
Serine protease 1 [22] = target: T1, Serine protease 1; assay: Inhibitory activity against human trypsin

T1 sequence (P07477 whole entry): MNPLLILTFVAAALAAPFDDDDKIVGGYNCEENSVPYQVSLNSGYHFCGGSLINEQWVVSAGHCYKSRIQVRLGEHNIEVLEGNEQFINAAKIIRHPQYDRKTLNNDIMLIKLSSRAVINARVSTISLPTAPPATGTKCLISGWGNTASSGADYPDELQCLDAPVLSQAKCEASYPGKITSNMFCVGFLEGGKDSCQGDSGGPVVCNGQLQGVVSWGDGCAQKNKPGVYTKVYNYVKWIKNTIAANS
Sequence of Tissue-type plasminogen activator (P00750 whole entry): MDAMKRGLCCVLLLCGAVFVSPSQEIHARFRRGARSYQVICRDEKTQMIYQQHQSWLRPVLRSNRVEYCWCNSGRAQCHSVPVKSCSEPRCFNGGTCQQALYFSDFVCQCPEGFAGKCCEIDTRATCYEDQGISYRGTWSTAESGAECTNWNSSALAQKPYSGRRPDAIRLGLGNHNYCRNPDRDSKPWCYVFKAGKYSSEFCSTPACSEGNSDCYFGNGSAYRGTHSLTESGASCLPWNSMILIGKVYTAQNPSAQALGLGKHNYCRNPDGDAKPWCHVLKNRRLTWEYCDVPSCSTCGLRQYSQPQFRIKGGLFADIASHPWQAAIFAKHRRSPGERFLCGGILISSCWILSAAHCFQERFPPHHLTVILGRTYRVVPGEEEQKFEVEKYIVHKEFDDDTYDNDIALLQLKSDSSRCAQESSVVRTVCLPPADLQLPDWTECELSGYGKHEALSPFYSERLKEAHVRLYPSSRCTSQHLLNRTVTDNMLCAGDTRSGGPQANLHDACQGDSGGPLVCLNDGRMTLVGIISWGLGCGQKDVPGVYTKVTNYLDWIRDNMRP
Sequence of Plasminogen (P00747 97-580 limits assumed): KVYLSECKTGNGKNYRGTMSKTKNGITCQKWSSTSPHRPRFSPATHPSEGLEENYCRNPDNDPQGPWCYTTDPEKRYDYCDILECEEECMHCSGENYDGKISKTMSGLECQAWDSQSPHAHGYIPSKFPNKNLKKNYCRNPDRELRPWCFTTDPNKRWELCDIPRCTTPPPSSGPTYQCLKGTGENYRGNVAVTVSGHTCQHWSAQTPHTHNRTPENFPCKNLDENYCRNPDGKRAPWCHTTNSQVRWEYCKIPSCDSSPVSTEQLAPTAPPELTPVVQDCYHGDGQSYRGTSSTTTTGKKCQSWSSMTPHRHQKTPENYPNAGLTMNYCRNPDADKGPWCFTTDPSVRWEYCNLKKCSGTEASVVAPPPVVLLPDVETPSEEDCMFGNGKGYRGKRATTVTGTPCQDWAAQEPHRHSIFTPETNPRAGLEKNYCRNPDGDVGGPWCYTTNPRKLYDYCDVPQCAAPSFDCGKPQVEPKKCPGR
Sequence of Plasminogen (P00747 581-810 limits assumed): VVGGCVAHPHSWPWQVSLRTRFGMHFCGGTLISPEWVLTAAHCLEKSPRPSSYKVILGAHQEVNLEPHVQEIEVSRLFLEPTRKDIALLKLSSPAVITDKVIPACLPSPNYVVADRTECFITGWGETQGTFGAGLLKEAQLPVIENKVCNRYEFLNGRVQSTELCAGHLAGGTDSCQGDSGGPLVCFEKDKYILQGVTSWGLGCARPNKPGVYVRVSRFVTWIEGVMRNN
Sequence of Coagulation factor X (P00742 41-179 limits assumed): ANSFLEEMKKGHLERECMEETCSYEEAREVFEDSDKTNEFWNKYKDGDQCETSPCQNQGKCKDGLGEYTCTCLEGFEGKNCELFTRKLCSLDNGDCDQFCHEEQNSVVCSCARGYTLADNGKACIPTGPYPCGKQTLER
Sequence of Coagulation factor X (P00742 235-488 limits assumed): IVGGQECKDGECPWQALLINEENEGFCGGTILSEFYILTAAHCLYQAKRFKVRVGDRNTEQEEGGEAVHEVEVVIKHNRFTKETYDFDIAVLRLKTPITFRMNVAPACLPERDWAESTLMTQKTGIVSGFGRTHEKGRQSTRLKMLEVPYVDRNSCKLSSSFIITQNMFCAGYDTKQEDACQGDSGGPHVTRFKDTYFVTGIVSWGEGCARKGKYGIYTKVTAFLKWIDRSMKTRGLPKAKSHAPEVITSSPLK
Sequence of Plasma kallikrein (P03952 20-390 limits assumed): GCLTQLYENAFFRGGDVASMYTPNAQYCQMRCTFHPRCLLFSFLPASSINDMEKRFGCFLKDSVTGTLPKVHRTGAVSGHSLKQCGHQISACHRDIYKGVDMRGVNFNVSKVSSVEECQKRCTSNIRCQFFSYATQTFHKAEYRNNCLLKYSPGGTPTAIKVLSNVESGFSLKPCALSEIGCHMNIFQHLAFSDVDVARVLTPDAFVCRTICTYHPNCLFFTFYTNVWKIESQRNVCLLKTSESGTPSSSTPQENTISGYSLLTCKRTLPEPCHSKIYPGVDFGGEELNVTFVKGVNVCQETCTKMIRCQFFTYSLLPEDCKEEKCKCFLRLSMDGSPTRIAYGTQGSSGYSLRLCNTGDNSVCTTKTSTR
Sequence of Plasma kallikrein (P03952 391-638 limits assumed): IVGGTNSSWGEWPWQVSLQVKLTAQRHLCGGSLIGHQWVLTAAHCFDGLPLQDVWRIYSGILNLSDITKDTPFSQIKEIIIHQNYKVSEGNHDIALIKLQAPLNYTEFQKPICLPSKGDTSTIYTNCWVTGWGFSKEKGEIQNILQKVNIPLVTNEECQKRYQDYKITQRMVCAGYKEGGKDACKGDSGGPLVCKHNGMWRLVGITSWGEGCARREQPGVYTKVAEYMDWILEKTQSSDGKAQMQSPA

Structure (SMILES)	AUC (Rattus norvegicus [3]) [µM·h]	bioavailability [4] [%]	fraction unbound [5]	No. of occlusions (Rattus norvegicus [7])	Ki (Prothrombin) [nM]	AUC (Rattus norvegicus [10]) [µM·h]	logD [11]	half-life [16] [h]	clearance [17] [mL/min/kg]	other results
CC1CNc2c(cccc2S(=O)(=O)N[C@@H](CCCNC(=N)N)C(=O)N2CCC(C)C[C@@H]2C(=O)O)C1 (single isomer, unassigned) [ARGATROBAN]										No. of occlusions [1]: 0
CC(C)(C)OC(=O)N[C@@H](C(=O)N1CCC[C@H]1C(=O)NCC1CCC(N)CC1)C(C1CCCCC1)C1CCCCC1 (some centres not stated)	3.34	41	< 0.01	4	0.1	6.86	> 3.09	4.15	17.9	AUC (Canis familiaris [2]): 45.3 µM·h; logD [6]: > 3.09; half-life [8]: 7.13 h; clearance [9]: 6.06 mL/min/kg; bioavailability [12]: 90%; half-life [13]: 3.27 h; Concentration (Rattus norvegicus [14]): 2.7 µM; AUC (Canis familiaris [15]): 90 µM·h
NC1CCC(CNC(=O)[C@@H]2CCCN2C(=O)[C@@H](N)C(C2CCCCC2)C2CCCCC2)CC1 (some centres not stated)					440					
NC1CCC(CNC(=O)[C@@H]2CCCN2C(=O)[C@H](N)C(C2CCCCC2)C2CCCCC2)CC1 (some centres not stated)	3.3	2	0.06	1	0.056	0.36	0.794	0.2	6	Ki (Plasminogen): 165000 nM; Ki (Serine protease 1 [18]): 120 nM; Ki [19]: 137000 nM; Ki (Coagulation factor X): 95000 nM; Ki (Plasma kallikrein): 5000 nM; fraction unbound [20]: 0.02
CC(C)(C)OC(=O)N[C@H](C(=O)N1CCC[C@H]1C(=O)NCC1CCC(N)CC1)C(C1CCCCC1)C1CCCCC1 (some centres not stated)					3000					
NC1CCC(CNC(=O)[C@@H]2CCCN2C(=O)[C@H](N)C(c2ccccc2)c2ccccc2)CC1 (some centres not stated)										logP [21]: -0.539; Ki (Serine protease 1 [22]): 94 nM
